We go through 16 compounds from ChEMBL document CHEMBL1817561, “5a-Carba-β-D-glucopyranose derivatives as novel sodium-dependent glucose cotransporter 2 (SGLT2) inhibitors for the treatment of type 2 diabetes” (Bioorg Med Chem, 2011).

The structures appear in SMILES notation. Activity calls are given as the source filed them. The calls are words filed in the database; no cut-off is given here.

For one assay, the target named is T1, Sodium/glucose cotransporter 2 (Homo sapiens, UniProt P31639).
T1 sequence (P31639 whole entry): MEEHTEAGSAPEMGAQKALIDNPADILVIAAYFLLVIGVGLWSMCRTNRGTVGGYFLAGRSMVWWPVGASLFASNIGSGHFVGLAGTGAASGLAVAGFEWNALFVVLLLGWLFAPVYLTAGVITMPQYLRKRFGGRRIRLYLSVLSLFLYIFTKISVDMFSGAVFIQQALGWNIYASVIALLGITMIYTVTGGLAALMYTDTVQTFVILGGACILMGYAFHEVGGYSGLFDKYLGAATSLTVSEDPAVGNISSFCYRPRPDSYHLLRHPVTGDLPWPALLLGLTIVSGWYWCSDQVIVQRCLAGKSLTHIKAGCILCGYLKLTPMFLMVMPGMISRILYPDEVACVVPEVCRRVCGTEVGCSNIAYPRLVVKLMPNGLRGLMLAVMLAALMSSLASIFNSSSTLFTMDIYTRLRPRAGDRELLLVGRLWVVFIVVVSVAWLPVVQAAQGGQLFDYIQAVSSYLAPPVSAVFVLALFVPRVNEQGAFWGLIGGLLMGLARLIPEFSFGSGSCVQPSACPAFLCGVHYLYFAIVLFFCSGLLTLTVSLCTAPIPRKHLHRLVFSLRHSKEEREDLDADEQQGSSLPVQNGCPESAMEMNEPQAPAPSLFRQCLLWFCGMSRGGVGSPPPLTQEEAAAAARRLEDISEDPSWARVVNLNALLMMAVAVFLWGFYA
Nature of the assay: Inhibition of human SGLT2 expressed in CHO cells assessed as [14C]AMG uptake after 45 mins. The assay is classed as cell-based. The gist of the method:
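Cells incubated 45 min in reaction buffer with compound plus 1 mM AMG containing [14C]AMG; uptake read as radioactivity in cell lysates. IC50 from four-parameter logistic curve fit; means of multiple independent experiments, with phlorizin and reference standard included in every run.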
In general, IC50 refers to the concentration needed to halve the response being measured. Take `COc1ccc(Cc2ccccc2O[C@@H]2O[C@H](CO)[C@@H](O)[C@H](O)[C@H]2O)cc1` [SERGLIFLOZIN A]: the IC50 came out at 4.8 nM.
Still for that read-out and setting: the figure for `OC[C@H]1C[C@@H](Oc2ccccc2Cc2ccccc2)[C@H](O)[C@@H](O)[C@@H]1O` is 690 nM; for `CSc1ccc(Cc2ccccc2O[C@@H]2C[C@H](CO)[C@@H](O)[C@H](O)[C@H]2O)cc1` it is 19 nM; for `OC[C@H]1C[C@@H](Oc2ccccc2Cc2ccc(C(F)(F)F)cc2)[C@H](O)[C@@H](O)[C@@H]1O` it is 120 nM.
For `OC[C@H]1C[C@@H](Oc2ccccc2Cc2ccc(O)cc2)[C@H](O)[C@@H](O)[C@@H]1O`, the IC50 is 290 nM.
The same measure, in the same setting: the figure for `C=Cc1ccc(Cc2ccccc2O[C@@H]2C[C@H](CO)[C@@H](O)[C@H](O)[C@H]2O)cc1` is 29 nM; for `CCOC(=O)OC[C@H]1O[C@@H](Oc2ccccc2Cc2ccc(OC)cc2)[C@H](O)[C@@H](O)[C@@H]1O` [SERGLIFLOZIN ETABONATE] it is 260 nM.
In the case of `OC[C@H]1C[C@@H](Oc2ccccc2Cc2ccc(F)cc2)[C@H](O)[C@@H](O)[C@@H]1O`, the 50% inhibitory concentration (IC50) came out at 630 nM.
For `OC[C@H]1C[C@@H](Oc2ccccc2Cc2ccc(C3CC3)cc2)[C@H](O)[C@@H](O)[C@@H]1O`, the IC50 was 11 nM.
Same read-out and setting: for `CC(C)c1ccc(Cc2ccccc2O[C@@H]2C[C@H](CO)[C@@H](O)[C@H](O)[C@H]2O)cc1` the value was 150 nM; for `CCOc1ccc(Cc2ccccc2O[C@@H]2C[C@H](CO)[C@@H](O)[C@H](O)[C@H]2O)cc1`, 110 nM.
Turning to `Cc1ccc(Cc2ccccc2O[C@@H]2C[C@H](CO)[C@@H](O)[C@H](O)[C@H]2O)cc1`, the IC50 came out at 59 nM.
On the same count and under the same terms, for `OC[C@H]1C[C@@H](Oc2ccccc2Cc2ccc(Cl)cc2)[C@H](O)[C@@H](O)[C@@H]1O` the value was 150 nM; for `COc1ccc(Cc2ccccc2O[C@@H]2C[C@H](CO)[C@@H](O)[C@H](O)[C@H]2O)cc1`, 42 nM.
On the same count and under the same terms, for `CCCc1ccc(Cc2ccccc2O[C@@H]2C[C@H](CO)[C@@H](O)[C@H](O)[C@H]2O)cc1` the value was 120 nM; for `CCc1ccc(Cc2ccccc2O[C@@H]2C[C@H](CO)[C@@H](O)[C@H](O)[C@H]2O)cc1`, 28 nM.

The next assay concerns Mus musculus. Nature of the assay: Antidiabetic activity in db/db mouse assessed as reduction of blood glucose level at 100 mg/kg, po after 8 hrs by hexokinase method. The class given is functional, organism-based. More on the design: dose 100 mg/kg. In outline: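 Male db/db mice on regular chow; single oral gavage dose of 100 mg/kg as homogeneous suspension in 0.5% carboxymethylcellulose sodium. Blood sampled before dosing and at 1, 2, 4, 6, 8, 10 and 24 h; glucose measured by hexokinase method.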
With `CCOC(=O)OC[C@H]1O[C@@H](Oc2ccccc2Cc2ccc(OC)cc2)[C@H](O)[C@@H](O)[C@@H]1O` [SERGLIFLOZIN ETABONATE], the outcome was Active.
Consider `COc1ccc(Cc2ccccc2O[C@@H]2C[C@H](CO)[C@@H](O)[C@H](O)[C@H]2O)cc1`, for which the outcome was Active.
